What was measured:
Format in all cases: cell-based
GFP–PKCθ Q258G = GFP–PKCθ Q258G (Mus musculus, UniProt Q02111, Q258G); assay: Confocal translocation in living LNCaP cells
Method in brief: (§1)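 Mouse full-length PKCθ (wild-type or C1B point mutant) carrying a C-terminal EGFP tag via a GGNSGG spacer, transfected into LNCaP prostate cancer cells. Living cells were exposed to PMA and imaged by confocal microscopy over a time course. Membrane/cytoplasm intensity ratios were quantified from the images; means ± S.E.M., with images typical of three to four independent experiments.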

GFP–PKCθ T243A = GFP–PKCθ T243A (Mus musculus, UniProt Q02111, T243A); assay: Confocal translocation in living LNCaP cells
GFP–PKCθ T243A, sequence (Q02111 whole entry T243A): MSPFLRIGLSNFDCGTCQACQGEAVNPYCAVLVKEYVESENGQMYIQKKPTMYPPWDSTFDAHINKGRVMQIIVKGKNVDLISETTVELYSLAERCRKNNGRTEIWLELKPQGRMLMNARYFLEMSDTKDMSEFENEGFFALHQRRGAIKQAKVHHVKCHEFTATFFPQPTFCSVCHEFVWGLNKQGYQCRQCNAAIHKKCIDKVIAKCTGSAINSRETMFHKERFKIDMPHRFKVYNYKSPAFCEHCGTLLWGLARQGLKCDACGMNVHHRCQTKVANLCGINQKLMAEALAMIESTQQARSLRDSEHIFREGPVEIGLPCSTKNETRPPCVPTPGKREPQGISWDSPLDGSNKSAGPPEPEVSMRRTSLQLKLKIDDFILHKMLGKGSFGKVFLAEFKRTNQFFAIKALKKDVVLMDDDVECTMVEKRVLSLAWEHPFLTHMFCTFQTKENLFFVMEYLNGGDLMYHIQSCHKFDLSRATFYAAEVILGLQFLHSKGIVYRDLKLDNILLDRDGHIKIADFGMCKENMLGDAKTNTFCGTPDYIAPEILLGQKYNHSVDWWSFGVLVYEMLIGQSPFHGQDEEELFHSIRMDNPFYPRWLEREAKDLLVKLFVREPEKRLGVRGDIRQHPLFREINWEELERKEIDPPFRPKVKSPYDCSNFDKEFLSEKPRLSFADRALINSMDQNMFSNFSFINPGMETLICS
Method in brief: as §1

GFP–PKCθ wild-type = GFP–PKCθ wild-type (Mus musculus, UniProt Q02111); assay: Confocal translocation in living LNCaP cells
GFP–PKCθ wild-type, sequence (Q02111 whole entry): as the sequence (Q02111 whole entry T243A) above, with A243T counted along it
Method in brief: as §1

GFP–PKCθ Y239A = GFP–PKCθ Y239A (Mus musculus, UniProt Q02111, Y239A); assay: Confocal translocation in living LNCaP cells
GFP–PKCθ Y239A, sequence (Q02111 whole entry Y239A): as the sequence (Q02111 whole entry T243A) above, with Y239A, A243T counted along it
Method in brief: as §1

GFP–PKCθ L255G = GFP–PKCθ L255G (Mus musculus, UniProt Q02111, L255G); assay: Confocal translocation in living LNCaP cells
GFP–PKCθ L255G, sequence (Q02111 whole entry L255G): as the sequence (Q02111 whole entry T243A) above, with A243T, L255G counted along it
Method in brief: as §1

GFP–PKCθ W253G = GFP–PKCθ W253G (Mus musculus, UniProt Q02111, W253G); assay: Confocal translocation in living LNCaP cells
GFP–PKCθ W253G, sequence (Q02111 whole entry W253G): as the sequence (Q02111 whole entry T243A) above, with A243T, W253G counted along it
Method in brief: as §1

full-length PKCθ Q258G = full-length PKCθ Q258G (Mus musculus, UniProt Q02111, Q258G); assay: Membrane translocation in HEK-293 cells; conditions: 50 nM PMA, 2 h
full-length PKCθ Q258G, sequence (Q02111 whole entry Q258G): as the sequence (Q02111 whole entry T243A) above, with A243T, Q258G counted along it

full-length PKCθ L255G = full-length PKCθ L255G (Mus musculus, UniProt Q02111, L255G); assay: Membrane translocation in HEK-293 cells; conditions: 50 nM PMA, 2 h
full-length PKCθ L255G, sequence (Q02111 whole entry L255G): as the sequence (Q02111 whole entry T243A) above, with A243T, L255G counted along it

full-length PKCθ Y239A = full-length PKCθ Y239A (Mus musculus, UniProt Q02111, Y239A); assay: Membrane translocation in HEK-293 cells; conditions: 50 nM PMA, 2 h
full-length PKCθ Y239A, sequence (Q02111 whole entry Y239A): as the sequence (Q02111 whole entry T243A) above, with Y239A, A243T counted along it

full-length PKCθ T243A = full-length PKCθ T243A (Mus musculus, UniProt Q02111, T243A); assay: Membrane translocation in HEK-293 cells; conditions: 50 nM PMA, 2 h
full-length PKCθ T243A, sequence (Q02111 whole entry T243A): as the sequence (Q02111 whole entry T243A) above

full-length PKCθ W253G = full-length PKCθ W253G (Mus musculus, UniProt Q02111, W253G); assay: Membrane translocation in HEK-293 cells; conditions: 50 nM PMA, 2 h
full-length PKCθ W253G, sequence (Q02111 whole entry W253G): as the sequence (Q02111 whole entry T243A) above, with A243T, W253G counted along it

[1] = 100 nM PMA (second block, r6-r8), 5 min
[2] = 100 nM PMA (second block, r6-r8), 10 min
[3] = 100 nM PMA (second block, r6-r8), 20 min
[4] = 100 nM PMA as printed (first block, r3-r5), 5 min
[5] = 100 nM PMA as printed (first block, r3-r5), 10 min
[6] = 100 nM PMA as printed (first block, r3-r5), 20 min

GFP–PKCθ Q258G, sequence (Q02111 whole entry Q258G): as the sequence (Q02111 whole entry T243A) above, with A243T, Q258G counted along it

Q: Which “Membrane/cytoplasmic intensity ratio, PKCθ Q258G” value (GFP–PKCθ Q258G; 10 nM PMA, 5 min) does the source give for CCCCCCCCCCCCCC(=O)O[C@@H]1[C@@H](C)[C@@]2(O)[C@@H](C=C(CO)C[C@]3(O)C(=O)C(C)=C[C@@H]23)[C@@H]2C(C)(C)[C@]12OC(C)=O [PMA] here?
A: 1.2 ± 0.1

Q: What about the “Membrane/cytoplasmic intensity ratio, PKCθ Q258G” value (GFP–PKCθ Q258G; 10 nM PMA, 10 min) of the same compound?
A: 1.1 ± 0.1

Q: What about the “Membrane/cytoplasmic intensity ratio, PKCθ Q258G” value (GFP–PKCθ Q258G; 10 nM PMA, 20 min) of the same compound?
A: 1.1 ± 0.0

Q: What about the “Membrane/cytoplasmic intensity ratio, PKCθ Q258G” value (GFP–PKCθ Q258G; [1]) of the same compound?
A: 1.0 ± 0.0

Q: And the “Membrane/cytoplasmic intensity ratio, PKCθ Q258G” value (GFP–PKCθ Q258G; [2])?
A: 1.1 ± 0.0

Q: And the “Membrane/cytoplasmic intensity ratio, PKCθ Q258G” value (GFP–PKCθ Q258G; [3])?
A: 1.1 ± 0.0

Q: And the “Membrane/cytoplasmic intensity ratio, PKCθ Q258G” value (GFP–PKCθ Q258G; [4])?
A: 1.2 ± 0.1

Q: And the “Membrane/cytoplasmic intensity ratio, PKCθ Q258G” value (GFP–PKCθ Q258G; [5])?
A: 2.0 ± 0.3

Q: What about the “Membrane/cytoplasmic intensity ratio, PKCθ Q258G” value (GFP–PKCθ Q258G; [6]) of the same compound?
A: 2.1 ± 0.4

Q: And the “plasma membrane translocation response” value (GFP–PKCθ Q258G; 100 nM PMA, by 20 min)?
A: little response

Q: And the “plasma membrane translocation response” value (GFP–PKCθ Q258G; 1000 nM PMA, later times)?
A: partial translocation

Q: And the “Membrane/cytoplasmic intensity ratio, PKCθ T243A” value (GFP–PKCθ T243A; 10 nM PMA, 5 min)?
A: 1.0 ± 0.0

Q: What about the “Membrane/cytoplasmic intensity ratio, PKCθ T243A” value (GFP–PKCθ T243A; 10 nM PMA, 10 min) of the same compound?
A: 1.3 ± 0.2

Q: And the “Membrane/cytoplasmic intensity ratio, PKCθ T243A” value (GFP–PKCθ T243A; 10 nM PMA, 20 min)?
A: 1.7 ± 0.1

Q: And the “time by which translocation was largely complete” value (GFP–PKCθ T243A; 100 nM PMA)?
A: ≤ 5 min

Q: And the “Membrane/cytoplasmic intensity ratio, PKCθ T243A” value (GFP–PKCθ T243A; [1])?
A: 3.6 ± 1.1

Q: And the “Membrane/cytoplasmic intensity ratio, PKCθ T243A” value (GFP–PKCθ T243A; [2])?
A: 3.7 ± 0.8

Q: And the “Membrane/cytoplasmic intensity ratio, PKCθ T243A” value (GFP–PKCθ T243A; [3])?
A: 3.1 ± 0.6

Q: What about the “Membrane/cytoplasmic intensity ratio, PKCθ T243A” value (GFP–PKCθ T243A; [4]) of the same compound?
A: 10.3 ± 1.9

Q: What about the “Membrane/cytoplasmic intensity ratio, PKCθ T243A” value (GFP–PKCθ T243A; [5]) of the same compound?
A: 9.9 ± 1.5

Q: And the “Membrane/cytoplasmic intensity ratio, PKCθ T243A” value (GFP–PKCθ T243A; [6])?
A: 7.4 ± 1.5

Q: What about the “Membrane/cytoplasmic intensity ratio, PKCθ WT” value (GFP–PKCθ wild-type; 10 nM PMA, 5 min) of the same compound?
A: 1.0 ± 0.1

Q: What about the “Membrane/cytoplasmic intensity ratio, PKCθ WT” value (GFP–PKCθ wild-type; 10 nM PMA, 10 min) of the same compound?
A: 1.0 ± 0.1

Q: What about the “Membrane/cytoplasmic intensity ratio, PKCθ WT” value (GFP–PKCθ wild-type; 10 nM PMA, 20 min) of the same compound?
A: 1.2 ± 0.4

Q: What about the “time to marked translocation to the plasma membrane” value (GFP–PKCθ wild-type; 100 nM PMA) of the same compound?
A: ≤ 2 min

Q: And the “Membrane/cytoplasmic intensity ratio, PKCθ WT” value (GFP–PKCθ wild-type; [1])?
A: 8.1 ± 1.2

Q: And the “Membrane/cytoplasmic intensity ratio, PKCθ WT” value (GFP–PKCθ wild-type; [2])?
A: 6.5 ± 0.7

Q: And the “Membrane/cytoplasmic intensity ratio, PKCθ WT” value (GFP–PKCθ wild-type; [3])?
A: 5.4 ± 0.5

Q: What about the “Membrane/cytoplasmic intensity ratio, PKCθ WT” value (GFP–PKCθ wild-type; [4]) of the same compound?
A: 14.5 ± 2.2

Q: And the “Membrane/cytoplasmic intensity ratio, PKCθ WT” value (GFP–PKCθ wild-type; [5])?
A: 11.3 ± 2.1

Q: And the “Membrane/cytoplasmic intensity ratio, PKCθ WT” value (GFP–PKCθ wild-type; [6])?
A: 12.1 ± 2.2

Q: What about the “Membrane/cytoplasmic intensity ratio, PKCθ Y239A” value (GFP–PKCθ Y239A; 10 nM PMA, 5 min) of the same compound?
A: 1.1 ± 0.0

Q: What about the “Membrane/cytoplasmic intensity ratio, PKCθ Y239A” value (GFP–PKCθ Y239A; 10 nM PMA, 10 min) of the same compound?
A: 1.1 ± 0.1

Q: What about the “Membrane/cytoplasmic intensity ratio, PKCθ Y239A” value (GFP–PKCθ Y239A; 10 nM PMA, 20 min) of the same compound?
A: 1.0 ± 0.0

Q: And the “Membrane/cytoplasmic intensity ratio, PKCθ Y239A” value (GFP–PKCθ Y239A; [1])?
A: 1.7 ± 0.4

Q: And the “Membrane/cytoplasmic intensity ratio, PKCθ Y239A” value (GFP–PKCθ Y239A; [2])?
A: 2.3 ± 0.8

Q: And the “Membrane/cytoplasmic intensity ratio, PKCθ Y239A” value (GFP–PKCθ Y239A; [3])?
A: 2.3 ± 0.5

Q: And the “Membrane/cytoplasmic intensity ratio, PKCθ Y239A” value (GFP–PKCθ Y239A; [4])?
A: 3.8 ± 1.8

Q: And the “Membrane/cytoplasmic intensity ratio, PKCθ Y239A” value (GFP–PKCθ Y239A; [5])?
A: 4.2 ± 1.6

Q: What about the “Membrane/cytoplasmic intensity ratio, PKCθ Y239A” value (GFP–PKCθ Y239A; [6]) of the same compound?
A: 5 ± 0.4

Q: And the “Membrane/cytoplasmic intensity ratio, PKCθ L255G” value (GFP–PKCθ L255G; 10 nM PMA, 5 min)?
A: 1.1 ± 0.1

Q: And the “Membrane/cytoplasmic intensity ratio, PKCθ L255G” value (GFP–PKCθ L255G; 10 nM PMA, 10 min)?
A: 1.1 ± 0.1

Q: And the “Membrane/cytoplasmic intensity ratio, PKCθ L255G” value (GFP–PKCθ L255G; 10 nM PMA, 20 min)?
A: 1.1 ± 0.0

Q: And the “Membrane/cytoplasmic intensity ratio, PKCθ L255G” value (GFP–PKCθ L255G; [1])?
A: 1.3 ± 0.1

Q: And the “Membrane/cytoplasmic intensity ratio, PKCθ L255G” value (GFP–PKCθ L255G; [2])?
A: 1.6 ± 0.2

Q: What about the “Membrane/cytoplasmic intensity ratio, PKCθ L255G” value (GFP–PKCθ L255G; [3]) of the same compound?
A: 2.3 ± 0.4

Q: And the “Membrane/cytoplasmic intensity ratio, PKCθ L255G” value (GFP–PKCθ L255G; [4])?
A: 4.8 ± 1.5

Q: And the “Membrane/cytoplasmic intensity ratio, PKCθ L255G” value (GFP–PKCθ L255G; [5])?
A: 6.0 ± 1.2

Q: And the “Membrane/cytoplasmic intensity ratio, PKCθ L255G” value (GFP–PKCθ L255G; [6])?
A: 7.2 ± 1.9

Q: What about the “Membrane/cytoplasmic intensity ratio, PKCθ W253G” value (GFP–PKCθ W253G; 10 nM PMA, 5 min) of the same compound?
A: 1.0 ± 0.1

Q: What about the “Membrane/cytoplasmic intensity ratio, PKCθ W253G” value (GFP–PKCθ W253G; 10 nM PMA, 10 min) of the same compound?
A: 1.1 ± 0.1

Q: What about the “Membrane/cytoplasmic intensity ratio, PKCθ W253G” value (GFP–PKCθ W253G; 10 nM PMA, 20 min) of the same compound?
A: 1.2 ± 0.2

Q: And the “Membrane/cytoplasmic intensity ratio, PKCθ W253G” value (GFP–PKCθ W253G; [1])?
A: 1.9 ± 0.4

Q: What about the “Membrane/cytoplasmic intensity ratio, PKCθ W253G” value (GFP–PKCθ W253G; [2]) of the same compound?
A: 3.0 ± 0.7

Q: And the “Membrane/cytoplasmic intensity ratio, PKCθ W253G” value (GFP–PKCθ W253G; [3])?
A: 2.6 ± 0.6

Q: What about the “Membrane/cytoplasmic intensity ratio, PKCθ W253G” value (GFP–PKCθ W253G; [4]) of the same compound?
A: 11.4 ± 3.6

Q: What about the “Membrane/cytoplasmic intensity ratio, PKCθ W253G” value (GFP–PKCθ W253G; [5]) of the same compound?
A: 12.7 ± 3.9

Q: And the “Membrane/cytoplasmic intensity ratio, PKCθ W253G” value (GFP–PKCθ W253G; [6])?
A: 13.2 ± 5.0

Q: And the “reduction in membrane translocation compared with the wild-type” value (“reduction in membrane translocation” for short) (full-length PKCθ Q258G)?
A: 21.6%

Q: And the “reduction in membrane translocation” value (full-length PKCθ L255G)?
A: 19.4%

Q: What about the “reduction in membrane translocation” value (full-length PKCθ Y239A) of the same compound?
A: 17.1%

Q: And the “reduction in membrane translocation” value (full-length PKCθ T243A)?
A: 12.5%

Q: And the “reduction in membrane translocation” value (full-length PKCθ W253G)?
A: 14.8%

Reference: article PMC6988732 (The Biochemical journal, 2013)
